Series [1] concerns SARS-CoV-2 (2019-nCoV/USA-WA1/2020). Nature of the series: SARS-CoV-2 antiviral assay. Particulars: Vero E6 cells; CC50/EC50. It is filed as cell-based.
Series [2] shares this test system. Description: SARS-CoV-2 antiviral assay. It is filed as cell-based. Particulars: for Selectivity index: Huh7.5 cells, CC50/EC50.
Series [3] can be described thus: in vitro. To be noted: human.
Series [4] can be described thus: in vitro. Particulars: African green monkey.
The subject of series [5] is SARS-CoV-2 (2019-nCoV/USA-WA1/2020). Nature of the series: SARS-CoV-2 antiviral assay. Particulars: for EC90: Severe acute respiratory syndrome coronavirus 2, in Homo sapiens, 48 h; for Selectivity index: CC50/EC50. It is filed as cell-based.
Another series has as its system human coronavirus 229E. Description: microbe, parasite or virus in culture. To be noted: MRC5, 72 h. It is filed as cell-based.
A short description of series [6]: in vitro. Particulars: both, human, plasma.
In series [7] the test system is SARS-CoV-2 (2019-nCoV/USA-WA1/2020). Description: SARS-CoV-2 antiviral assay. It is filed as cell-based. Particulars: for Selectivity index: Calu-3 cells, CC50/EC50.
Series [8] is described as follows: Seven-day oral pharmacokinetics and tolerability in Syrian hamsters. It is filed as in vivo. The method in brief:
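Syrian hamsters in groups of 3 received vehicle or test compound by oral gavage every 12 h for 7 days, at 16.9 or 13.2 mg/kg body weight. Plasma levels of the prodrug and its nucleoside metabolite were followed after dosing. Animals were monitored for adverse clinical signs.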

Series [9] can be described thus: in vitro.
Series [10] deals with SARS-CoV-2 (2019-nCoV/USA-WA1/2020). Description: SARS-CoV-2 antiviral assay. It is filed as cell-based. Particulars: for Selectivity index: Caco-2 cells, CC50/EC50; for EC50 / EC90: Severe acute respiratory syndrome coronavirus 2, Caco-2, 48 h.
A short description of series [11]: in vitro. Particulars: human. This is another data set of the same source.
Series [12] in a line: in vitro. To be noted: human. This is another data set of the same source.
Series [13] is described as follows: in vitro. Particulars: human. This is another data set of the same source.
For series [14] the following is noted: ex vivo; cited from earlier work.
Series [15] deals with SARS-CoV-2. To be noted: Calu-3 2B4 cells; cited from earlier work.
The conditions of series [16]: in vivo, rhesus monkeys; cited from earlier work.
The conditions of series [17]: cited from earlier work.
The test system of series [18] is SARS-CoV-2. Particulars: human alveolar epithelial (HAE) cells; cited from earlier work.
The mark [19] stands for this setting: Severe acute respiratory syndrome coronavirus 2, Huh7.5, 48 h.
Where [20] appears, read: Severe acute respiratory syndrome coronavirus 2, Calu-3, 48 h.

Entries after “also recorded” stand apart in the source; their conditions may differ. Where two headings read alike, the source gives them in different places. A value given as a limit tells only on which side of the number the result lay.

Regarding `CCCCCCCCCCCCCCCCOCCCOP(=O)(O)OC[C@H]1O[C@@](C#N)(c2ccc3c(N)ncnn23)[C@H](O)[C@@H]1O` [HDP-P-RVn, {(2R,3S,4R,5R)-5-(4-aminopyrrolo[2,1-f][1,2, 4]triazin-7-yl)-5-cyano-3,4-dihydroxytetrahydrofuran-2-yl}methyl [3-(hexadecyloxy)propyl] hydrogen phosphate], the Selectivity index was over 158 in series [1] and over 526 in series [2]. Moreover, the EC50 – broadly, the concentration giving half of the maximal effect – in [2] is 190 nM; in [2] (setting [19]), under 200 nM. For the same compound, the EC90 (commonly the concentration at which the effect reaches the 90% level) in series [2] (setting [19]) amounted to 400 nM; in series [5], 940 nM. The CC50 in “in vitro [3]” and in “in vitro [4]” was over 100000 nM throughout.
Turning to `CCCCCCCCCCCCCCCCCCOC[C@H](COP(=O)(O)OC[C@H]1O[C@@](C#N)(c2ccc3c(N)ncnn23)[C@H](O)[C@@H]1O)OCc1ccccc1` [ODBG-P-RVn, {(2R,3S,4R,5R)-5-(4-aminopyrrolo[2,1-f][1,2, 4]triazin-7-yl)-5-cyano-3,4-dihydroxytetrahydrofuran-2-yl]methyl [(R)-2-(benzyloxy)-3-(octadecyloxy)propyl] hydrogen phosphate], the EC50 in the series on human coronavirus 229E was 150 nM; in [7] (setting [20]), under 350 nM; in [2] (setting [19]), under 200 nM; in series [10] it was 300 nM. Besides, the EC90 in the series on human coronavirus 229E stood at 540 nM; in [7] (setting [20]), 330 nM; in series [2] (setting [19]) it was 150 nM; in series [5], 260 nM; in [10], 330 nM. Moreover, in the series “in vitro [6]”, the half-life (in general, how long it takes for the measured level to halve) was over 24 h. Also, the Selectivity index in series [7] stood at 327; in series [1] it was 699; in series [2], 449; in series [5] (PSC-human lung cells) it was 410; in series [10] it was 295. Moreover, the tolerability entry in series [8] (Syrian hamsters, oral gavage every 12 h for 7 days, 16.9 and 13.2 mg/kg) is “well tolerated; also recorded: well tolerated, and no adverse clinical signs were noted”. Moreover, the “plasma level of ODBG-P-RVn relative to its EC90” value in [8] (Syrian hamsters, oral, at 12 h, days 1 and 7, EC90 in all cell lines studied) is given as “above the 90% effective concentration (EC90); also recorded: higher than the EC90”. In addition, in [8] (Syrian, hamster, plasma, po), the Tmax (usually the time at which the peak concentration occurs) turned out to be 1 h. In addition, the CC50 in the series “in vitro [4]” is 97900 nM; in the series “in vitro [9]” it was 61500 to 98200 nM.
Turning to `CCCCCCCCCCCCCCCCCCOCCOP(=O)(O)OC[C@H]1O[C@@](C#N)(c2ccc3c(N)ncnn23)[C@H](O)[C@@H]1O` [ODE-P-RVn, {(2R,3S,4R,5R)-5-(4-aminopyrrolo[2,1-f][1,2, 4]triazin-7-yl)-5-cyano-3,4-dihydroxytetrahydrofuran-2-yl}methyl [2-(octadecyloxy)ethyl] hydrogen phosphate], the EC50 in [7] was 340 nM; in [7] (setting [20]) it was under 350 nM; in series [2] it was 190 nM; in series [2] (setting [19]) it was under 200 nM; in series [5] (PSC-human lung cells, […]), 220 nM; in [10], 770 nM. For the same compound, the Selectivity index is 290 in series [7]; over 333 in [1]; over 526 in series [2]; over 454 in series [5] (PSC-human lung cells); over 129 in series [10]. Also, the EC90 was determined as 640 nM in series [7] (setting [20]), 370 nM in [2] (setting [19]), 700 nM in series [5] and 1250 nM in [10]. Besides, the CC50 is over 100000 nM in “in vitro [11]”; over 100000 nM in “in vitro [12]”; 98700 nM in the series “in vitro [13]”; over 100000 nM in the series “in vitro [3]”; over 100000 nM in the series “in vitro [4]”.
As to `CCC(CC)COC(=O)[C@H](C)N[P@](=O)(OC[C@H]1O[C@@](C#N)(c2ccc3c(N)ncnn23)[C@H](O)[C@@H]1O)Oc1ccccc1` [RDV, remdesivir, reference compound], the EC50 was 40 nM in the series with human coronavirus 229E; 230 nM in [7] (setting [20]); 60 nM in [2] (setting [19]); 280 nM in the series on SARS-CoV-2 [15]; 170 nM in series [10]; 10 nM in the series with SARS-CoV-2 [18]. Besides, the EC90 in the series on human coronavirus 229E was 260 nM; in series [7] (setting [20]), 310 nM; in [2] (setting [19]) it was 120 nM; in [5], 230 nM; in series [10] it was 280 nM. Moreover, in series [14], the “half-life (t1/2) in human plasma” value is 1.15 h. The CC50 in the series “in vitro [4]” turned out to be 101000 nM. For the same compound, the “persistence in plasma after intravenous infusion” value in series [16] was “less than 2 h”; in [17] (in vivo, COVID-19 patients), “less than 2 h”. The “drop of plasma level after the intravenous infusion stopped” value in series [17] (two patients with COVID-19, 1 h after the infusion stopped) was over 90%.
With `N#C[C@@]1(c2ccc3c(N)ncnn23)O[C@H](CO)[C@@H](O)[C@H]1O` [RVn, remdesivir nucleoside, reference compound], the Selectivity index in series [7] is over 666; in series [2], over 312; in series [5] (PSC-human lung cells) it was over 135; in series [10] it was over 104. The EC50 in series [7] (setting [20]) worked out at 150 nM; in series [2] (setting [19]), 320 nM; in series [10], 960 nM. Besides, the EC90 in series [7] (setting [20]) stood at 180 nM; in series [2] (setting [19]) it was 730 nM; in series [5], 2620 nM; in series [10], 1750 nM. Also, the CC50 in the series “in vitro [11]”, in the series “in vitro [12]”, in “in vitro [13]”, in the series “in vitro [3]” and in the series “in vitro [4]” was over 100000 nM throughout.

(Values after PMC8448143 (Antimicrobial Agents and Chemotherapy, 2021).)
